Compound activity: PubChem BioAssay, several laboratories
Compounds with a hit are over-represented: about 1.8% of the library has one in this group of screens.
TNF necrop inh = inhibitors of TNF-alpha triggered necroptosis, primary screen, cell-based, Jurkat FADD-/-, single concentration. Jurkat FADD-/- TNF necroptosis rescue, ATP luminescence, 24 h; 0 = TNF only, 100 = no-TNF cells. activation (protection from cell death), % at 10 µM. hit rate 0.068% among 220,000. AID 463075, 2010;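 active = activation, meaning protection from cell death, of at least 50% relative to plate controls; inactive = activation below 50%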;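 note: necroptosis triggered by 40 ng/mL TNF-alpha added together with compound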
Autophagy mod = autophagy modulators in MEF cells, primary screen, imaging, high-content, MEF GFP-LC3 | MEF GFP-LC3 puncta imaging; test concentration mostly 10 µM | calls only at 10 µM (by protocol) | hit rate 0.98% among 190,000 | AID 463193, 2010;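 active = percentage of spot-positive cells more than 3 SD above its plate mean, without a fluorescence outlier flag or 80% toxicity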
zVAD death inh = inhibitors of zVAD-triggered necroptosis, primary screen, L929 cells. viability rescue, % at 10 µM. L929 zVAD necroptosis rescue, ATP luminescence, 24 h; with zVAD 60 µM. hit rate 0.38% among 220,000. AID 1377, 2008;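 active = activation, scaled between plate controls, above about 75%, limit read from the data; inactive = activation under that limit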
Dynein cargo inh = inhibitors of GR-EGFP nuclear translocation, primary screen, dynein cargo transport inhibitor project, imaging, high-content, 3617.4 mouse cells; test concentration mostly 20 µM; stimulated with dexamethasone, 1 µM; hits give low values; z-score, hits read low; hit rate 0.47% among 220,000;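 active = plate z-score of nuclear minus cytoplasmic receptor signal below a set negative limit, without overly bright fluorescence or cell loss, cut at about -3.5 in these data, passing the limit was not always enough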;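 note: z-score of nuclear minus cytoplasmic ring GR-EGFP intensity difference per well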
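Buffer or medium: tet-free, stripped-serum medium; Also added: dexamethasone, 1.0 µM final; Technique: high-content fluorescence imaging after fixation; Times: 48 h induction, 1 h compound, 30 min dex at 37 °C; Read-out: per-cell GR-EGFP intensity, nucleus versus surrounding cytoplasmic ring, well-averaged.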
MDM2 E3 inh = MDM2-luciferase reporter signal enhancers, primary screen, MDM2 E3 ligase inhibitor project, cell-based, luminescence, 1536-well. cell-based MDM2 ubiquitination luciferase reporter, 2 h; 0 = plate control, 100 = twice control, blank-subtracted. signal enhancement, % at 5 µM. hit rate 0.11% among 210,000;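 active = signal enhancement of 30% or more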;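 note: luminescence tracks abundance of the self-degrading MDM2-luciferase fusion protein; higher signal means inhibition of MDM2 E3 ligase activity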
Target sequence (Q00987 whole entry, looked up, the tested form may be a part): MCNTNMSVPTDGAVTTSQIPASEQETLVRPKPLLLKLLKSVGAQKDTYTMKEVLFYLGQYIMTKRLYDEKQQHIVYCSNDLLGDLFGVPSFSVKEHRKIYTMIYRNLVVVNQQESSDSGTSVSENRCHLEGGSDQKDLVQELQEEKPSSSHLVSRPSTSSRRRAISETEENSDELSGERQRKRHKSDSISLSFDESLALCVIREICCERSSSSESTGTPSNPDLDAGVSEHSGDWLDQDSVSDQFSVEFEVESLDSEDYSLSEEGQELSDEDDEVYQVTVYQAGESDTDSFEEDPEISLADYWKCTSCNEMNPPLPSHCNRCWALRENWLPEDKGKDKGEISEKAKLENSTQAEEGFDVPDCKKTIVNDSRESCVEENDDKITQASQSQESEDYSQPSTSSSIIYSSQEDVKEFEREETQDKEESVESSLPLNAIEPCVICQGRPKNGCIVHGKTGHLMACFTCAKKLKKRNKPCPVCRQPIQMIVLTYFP
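Assay system: mammalian cells stably expressing self-ubiquitinating, self-degrading MDM2 E3–luciferase fusion. Quantity: 2000 cells in each well. Medium: DMEM culture medium. Compound dosing: single-point 5 µM. Timing: cell settling 4 h, compound treatment 2 h, both 37 °C. Technique: luciferase luminescence. Read-out basis: percent signal gain over controls, blank-subtracted. Benchmarks: plate controls and plate blanks.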
Large screens that a line does not name were inactive.

Cc1ccc(NC(=S)N/N=C/c2c(C)[nH]c3ccccc23)cc1	Autophagy mod active
CC(C1CC2CCC1C2)n1c(-c2cccs2)n[nH]c1=S (stereo unspecified)	none (no result: Autophagy mod, MDM2 E3 inh)
COCCCNC(=O)c1c(N)n(-c2ccc3c(c2)OCO3)c2nc3ccccc3nc12	zVAD death inh 84
O=C(CN1CCN(Cc2cccc(Cl)c2)C1=O)NCc1cccs1	none
O=C(Nc1ccc(F)cc1)c1nsc(Cl)c1Cl	none (no result: zVAD death inh)
COc1ccc(C(=O)Oc2ccc(C(=S)N3CCOCC3)cc2)cc1	Autophagy mod active
CC(C)(C)n1nc2c(c1NC(=O)c1ccco1)CS(=O)C2 (stereo unspecified)	none
Oc1c(N=Nc2ccccn2)ccc2ccccc12	Autophagy mod active
COc1ccc(/C=C/C(=O)OCC(=O)Nc2c(C)cccc2C)cc1	none
Cc1ccc(Cn2c(=N)n(CC(=O)c3ccccc3)c3ccccc32)cc1	Autophagy mod active
CCN1C(=O)/C(=C\c2nc3ccccc3c(=O)n2CC)c2ccccc21	Autophagy mod active
CN(C)c1ccc(/C=C2\SC(=O)N(CC(O)Cn3c4ccccc4c4ccccc43)C2=O)cc1 (stereo unspecified)	Autophagy mod active
COc1ccc(N=C2S/C(=C\c3ccc(OCC(=O)O)cc3)C(=O)N2CCc2c[nH]c3ccccc23)cc1	none
CCC1=NN(C(=O)Cc2ccc([N+](=O)[O-])cc2)C(O)(C(C)(C)C)C1 (stereo unspecified)	Autophagy mod active
COc1ccc(N(CC(=O)NCCC2=CCCCC2)S(=O)(=O)c2c(C)[nH]c(=O)[nH]c2=O)cc1	none (no result: Autophagy mod)
N#CCSc1nc2sc3c(c2c(=O)n1C1CCCCC1)CCCC3	TNF necrop inh 68
CCCCCCOc1ccc(/C(C)=N/NC2=NCCN2)cc1[N+](=O)[O-]	Autophagy mod active
N=c1c(-c2nc3ccccc3[nH]2)cc(C(=O)c2cccs2)nn1-c1ccccc1	Autophagy mod active
COc1ccc(CCNC(=O)CCN2C(=O)c3cccc4cccc(c34)C2=O)cc1OC	none
CCCCn1nc(-c2ccccc2)c2nc3ccccc3nc21	Autophagy mod active
Cc1cc(C(=O)OC(C(=O)Nc2ccc(C)c(Cl)c2)c2ccccc2)c(C)o1 (stereo unspecified)	none
C=CCOc1ccccc1CN1CCCC(CCC(=O)N(C)CCc2ccccn2)C1 (stereo unspecified)	none
COc1ccc(C2c3[nH]c4ccccc4c3CCN2C(=O)Cc2nonc2C)c(F)c1 (stereo unspecified)	none (no result: Autophagy mod, MDM2 E3 inh)
CCSc1nc(C2CC2)cc(-c2cccs2)c1C#N	none
O=[N+]([O-])c1ccc(Nc2ccc(Cl)cc2)nc1	TNF necrop inh 81.1
CC(C)c1ccc(OCc2cccc(C(=O)N/N=C/c3cccnc3)c2)cc1	MDM2 E3 inh 34 (no result: zVAD death inh)
CCCCCCC(=O)Nc1ccc(C(=O)N/N=C/c2cccnc2)cc1	none
CCCn1nnc(NC(=O)c2cccc(OCC)c2)n1	Autophagy mod active
COc1cc(Cn2c(-c3nonc3N)nc3ccccc32)ccc1C	Autophagy mod active
CCOC(=O)c1sc(NC(=O)c2c(C)noc2C)c(C(=O)OCC)c1C	Autophagy mod active (no result: MDM2 E3 inh)
CC(NS(=O)(=O)c1cccc(Cl)c1)C(=O)N(C)C1CCN(C)CC1 (stereo unspecified)	none
CCSc1nc(-c2ccc(OC)cc2)cc(-c2ccccc2)c1C#N	none
COc1ccc(N(CN2C(=O)C3CCCCC3C2=O)C(=O)c2ccco2)cc1 (stereo unspecified)	none (no result: Autophagy mod)
CNc1ccc(Br)cc(C(=O)/C=C/c2ccc(OC)cc2)c1=O	none
COc1ccc(NC(=O)C(OC)c2ccccc2)cc1Cl (stereo unspecified)	TNF necrop inh 50
Cn1nc(-c2ccccc2)c2nc3ccccc3nc21	Autophagy mod active
Cc1cccc(OCC(=O)NNC(=O)C2CCCCC2C(=O)O)c1 (stereo unspecified)	none
COc1ccc(CCC(=O)Nc2ccc(-c3noc(-c4ccc(OC)c(OC)c4)n3)cc2)cc1	Autophagy mod active
C=C(C)CSc1nc2sc3c(c2c(=O)n1C1CCCCC1)CCN(C)C3	none (no result: Autophagy mod)
CCSc1nc2ccccc2n1C(=O)/C=C/c1ccc(OC)c(OC)c1	MDM2 E3 inh 65
Cn1cc(C(=O)N/N=C/c2ccc3c(c2)OCO3)c2ccccc21	none (no result: Autophagy mod)
OCCNc1c2ccccc2nc2ccccc12	none
CC(C)(C)N(Cc1ccccc1)C(=O)CCc1ccccc1	none
COc1cccc(OC)c1OCCCSc1nc(C)cc(=O)[nH]1	none
O=C(Nc1nc(-c2ccccn2)cs1)c1ccc(Br)s1	Autophagy mod active, MDM2 E3 inh 45
N#Cc1c(Cl)nsc1NC(=O)c1ccccc1	Autophagy mod active
CN(CCO)c1ncnc2c1sc1nc(N3CCOCC3)c3c(c12)CCC3	none (no result: Autophagy mod)
CCN(CC(=O)NC1CCS(=O)(=O)C1)c1ccc(S(C)(=O)=O)cc1[N+](=O)[O-] (stereo unspecified)	Autophagy mod active
Cc1ccsc1C(=O)N1CCC(CO)(Cc2ccccc2)CC1	none
Brc1ccc(-c2ccc(/C=N/Nc3nncc(-c4ccccc4)n3)o2)cc1	Autophagy mod active
O=C(CSc1nnc(COc2ccccc2)n1Cc1ccco1)c1ccc(F)cc1	Autophagy mod active
CC(=O)Nc1ccc(S(=O)(=O)N2c3ccccc3C(C)=CC2(C)C)cc1	Autophagy mod active
O=C(CN1CCCC1)Nc1ccc(-c2nc3cc(NC(=O)CN4CCCC4)ccc3o2)cc1	Autophagy mod active
CCOC(=O)c1c(C)[nH]c(C(=O)NNC(=O)c2ccccc2)c1C	none
O=C(CC12CC3CC(CC(Br)(C3)C1)C2)OCCN1CCCCC1	Autophagy mod active
CN(C)CCCNC(=O)c1cc2c3ccccc3n(C)c2s1	Autophagy mod active
COc1cc(-c2[nH]ncc2CN2CCN(Cc3cccs3)CC2)cc(OC)c1OC	none
CN1CCN(CC(O)(c2ccc(Cl)cc2)c2ccc(Cl)cc2)CC1	Autophagy mod active
CCCN1C(=O)/C(=C\C=C2/Sc3ccccc3N2CC)SC1=S	none
CCC(C)C(NC(=O)C(C)NC(=O)CNC(=O)OC(C)(C)C)C(N)=O (stereo unspecified)	none
CCOc1ccc(OCc2cccc(C(=O)N/N=C/c3cccnc3)c2)cc1	none
COc1ccc(NC(=O)CSc2nc(-c3ccc(C)cc3)cc(C(F)(F)F)c2C#N)cc1	none
COc1ccccc1C(c1c(N)n(C)c(=O)n(C)c1=O)C(C)[N+](=O)[O-] (stereo unspecified)	none (no result: Autophagy mod)
COCCCN=C1NN=C(c2cc(C)n(-c3ccccc3)c2C)CS1	none (no result: zVAD death inh)
Cc1cccc(NC(=O)CCN2C(=O)c3ccccc3C2=O)n1	Autophagy mod active
CCOc1ccc(S(=O)(=O)N2c3ccccc3CC2C)cc1 (stereo unspecified)	Autophagy mod active
